Test results as given in ChEMBL document CHEMBL1255424, “Antistaphylococcal activity of ACHN-490 tested alone and in combination with other agents by time-kill assay” (2010).

How the values were obtained:
Format in all cases: functional
[1] = tested on: Staphylococcus aureus; assay: Antibacterial activity against vancomycin-susceptible Staphylococcus aureus after 24 hrs by modified broth macrodilution method
Method in brief: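 MICs determined in recent clinical MRSA isolates by a modified broth macrodilution method per CLSI recommendations, with 24 h incubation. Daptomycin tests used Mueller-Hinton broth supplemented with calcium. Value is the lowest inhibitory drug concentration.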

[2] = tested on: Staphylococcus aureus; assay: Antibacterial activity against vancomycin-intermediate Staphylococcus aureus after 24 hrs by modified broth macrodilution method
Method in brief: (§1)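 MIC read after 24 h incubation by modified broth macrodilution, validated per CLSI recommendations, against recent clinical MRSA isolates (hospital- and community-acquired, hVISA, VISA, VRSA). Daptomycin tests ran in Mueller-Hinton broth with added calcium.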

[3] = tested on: Staphylococcus aureus; assay: Antibacterial activity against vancomycin-hetero-intermediate Staphylococcus aureus after 24 hrs by modified broth macrodilution method; method in brief: as §1
[4] = tested on: Staphylococcus aureus; assay: Antibacterial activity against vancomycin-resistant Staphylococcus aureus after 24 hrs by modified broth macrodilution method; method in brief: as §1
[5] = tested on: Staphylococcus aureus; assay: Antibacterial activity against vancomycin-resistant Staphylococcus aureus isolate 557 after 24 hrs by modified broth macrodilution method; conditions: isolate 557, 24 h; method in brief: as §1
[6] = tested on: Staphylococcus aureus; assay: Antibacterial activity against vancomycin-resistant Staphylococcus aureus isolate 509 after 24 hrs by modified broth macrodilution method; conditions: isolate 509, 24 h; method in brief: as §1
[7] = tested on: Staphylococcus aureus; assay: Antibacterial activity against vancomycin-resistant Staphylococcus aureus isolate 1263 after 24 hrs by modified broth macrodilution method; conditions: isolate 1263, 24 h; method in brief: as §1
[8] = tested on: Staphylococcus aureus; assay: Antibacterial activity against vancomycin-resistant Staphylococcus aureus isolate 1264 after 24 hrs by modified broth macrodilution method; conditions: isolate 1264, 24 h; method in brief: as §1
[9] = tested on: Staphylococcus aureus; assay: Antibacterial activity against vancomycin-hetero-intermediate Staphylococcus aureus isolate 618 after 24 hrs by modified broth macrodilution method; conditions: isolate 618, 24 h; method in brief: as §1
[10] = tested on: Staphylococcus aureus; assay: Antibacterial activity against vancomycin-hetero-intermediate Staphylococcus aureus isolate 873 after 24 hrs by modified broth macrodilution method; conditions: isolate 873, 24 h; method in brief: as §1
[11] = tested on: Staphylococcus aureus; assay: Antibacterial activity against vancomycin-intermediate Staphylococcus aureus isolate 555 after 24 hrs by modified broth macrodilution method; conditions: isolate 555, 24 h; method in brief: as §1
[12] = tested on: Staphylococcus aureus; assay: Antibacterial activity against vancomycin-intermediate Staphylococcus aureus isolate 1287 after 24 hrs by modified broth macrodilution method; conditions: isolate 1287, 24 h; method in brief: as §1
[13] = tested on: Staphylococcus aureus; assay: Antibacterial activity against vancomycin-intermediate Staphylococcus aureus isolate 770 after 24 hrs by modified broth macrodilution method; conditions: isolate 770, 24 h; method in brief: as §1
[14] = tested on: Staphylococcus aureus; assay: Antibacterial activity against vancomycin-intermediate Staphylococcus aureus isolate 1008 after 24 hrs by modified broth macrodilution method; conditions: isolate 1008, 24 h; method in brief: as §1
[15] = tested on: Staphylococcus aureus; assay: Antibacterial activity against vancomycin-intermediate Staphylococcus aureus isolate 1009 after 24 hrs by modified broth macrodilution method; conditions: isolate 1009, 24 h; method in brief: as §1
[16] = tested on: Staphylococcus aureus; assay: Antibacterial activity against vancomycin-intermediate Staphylococcus aureus isolate 1010 after 24 hrs by modified broth macrodilution method; conditions: isolate 1010, 24 h; method in brief: as §1
[17] = tested on: Staphylococcus aureus; assay: Antibacterial activity against vancomycin-intermediate Staphylococcus aureus isolate 1011 after 24 hrs by modified broth macrodilution method; conditions: isolate 1011, 24 h; method in brief: as §1
[18] = tested on: Staphylococcus aureus; assay: Antibacterial activity against vancomycin-intermediate Staphylococcus aureus isolate 1012 after 24 hrs by modified broth macrodilution method; conditions: isolate 1012, 24 h; method in brief: as §1
[19] = tested on: Staphylococcus aureus; assay: Antibacterial activity against vancomycin-intermediate Staphylococcus aureus isolate 1013 after 24 hrs by modified broth macrodilution method; conditions: isolate 1013, 24 h; method in brief: as §1
[20] = tested on: Staphylococcus aureus; assay: Antibacterial activity against vancomycin-intermediate Staphylococcus aureus isolate 1014 after 24 hrs by modified broth macrodilution method; conditions: isolate 1014, 24 h; method in brief: as §1
[21] = tested on: Staphylococcus aureus; assay: Antibacterial activity against vancomycin-intermediate Staphylococcus aureus isolate 1015 after 24 hrs by modified broth macrodilution method; conditions: isolate 1015, 24 h; method in brief: as §1
[22] = tested on: Staphylococcus aureus; assay: Antibacterial activity against vancomycin-intermediate Staphylococcus aureus isolate 1016 after 24 hrs by modified broth macrodilution method; conditions: isolate 1016, 24 h; method in brief: as §1
[23] = tested on: Staphylococcus aureus; assay: Antibacterial activity against vancomycin-intermediate Staphylococcus aureus isolate 1017 after 24 hrs by modified broth macrodilution method; conditions: isolate 1017, 24 h; method in brief: as §1
[24] = tested on: Staphylococcus aureus; assay: Antibacterial activity against vancomycin-intermediate Staphylococcus aureus isolate 511 after 24 hrs by modified broth macrodilution method; conditions: isolate 511, 24 h; method in brief: as §1
[25] = tested on: Staphylococcus aureus; assay: Antibacterial activity against vancomycin-intermediate Staphylococcus aureus isolate 1003 after 24 hrs by modified broth macrodilution method; conditions: isolate 1003, 24 h; method in brief: as §1
[26] = tested on: Staphylococcus aureus; assay: Antibacterial activity against vancomycin-intermediate Staphylococcus aureus isolate 1004 after 24 hrs by modified broth macrodilution method; conditions: isolate 1004, 24 h; method in brief: as §1
[27] = tested on: Staphylococcus aureus; assay: Antibacterial activity against vancomycin-intermediate Staphylococcus aureus isolate 1005 after 24 hrs by modified broth macrodilution method; conditions: isolate 1005, 24 h; method in brief: as §1
[28] = tested on: Staphylococcus aureus; assay: Antibacterial activity against vancomycin-intermediate Staphylococcus aureus isolate 1006 after 24 hrs by modified broth macrodilution method; conditions: isolate 1006, 24 h; method in brief: as §1
[29] = tested on: Staphylococcus aureus; assay: Antibacterial activity against vancomycin-intermediate Staphylococcus aureus isolate 1984 after 24 hrs by modified broth macrodilution method; conditions: isolate 1984, 24 h; method in brief: as §1
[30] = tested on: Staphylococcus aureus; assay: Antibacterial activity against vancomycin-intermediate Staphylococcus aureus isolate 1007 after 24 hrs by modified broth macrodilution method; conditions: isolate 1007, 24 h; method in brief: as §1
[31] = tested on: Staphylococcus aureus; assay: Antibacterial activity against methicillin-resistant Staphylococcus aureus isolate 2003 after 24 hrs by modified broth macrodilution method; conditions: isolate 2003, 24 h; method in brief: as §1
[32] = tested on: Staphylococcus aureus; assay: Antibacterial activity against hospital-acquired methicillin-resistant Staphylococcus aureus isolate 1743 after 24 hrs by modified broth macrodilution method; conditions: isolate 1743, 24 h; method in brief: as §1
[33] = tested on: Staphylococcus aureus; assay: Antibacterial activity against hospital-acquired methicillin-resistant Staphylococcus aureus isolate 1751 after 24 hrs by modified broth macrodilution method; conditions: isolate 1751, 24 h; method in brief: as §1
[34] = tested on: Staphylococcus aureus; assay: Antibacterial activity against hospital-acquired methicillin-resistant Staphylococcus aureus isolate 1766 after 24 hrs by modified broth macrodilution method; conditions: isolate 1766, 24 h; method in brief: as §1
[35] = tested on: Staphylococcus aureus; assay: Antibacterial activity against hospital-acquired methicillin-resistant Staphylococcus aureus isolate 1776 after 24 hrs by modified broth macrodilution method; conditions: isolate 1776, 24 h; method in brief: as §1
[36] = tested on: Staphylococcus aureus; assay: Antibacterial activity against hospital-acquired methicillin-resistant Staphylococcus aureus isolate 1806 after 24 hrs by modified broth macrodilution method; conditions: isolate 1806, 24 h; method in brief: as §1
[37] = tested on: Staphylococcus aureus; assay: Antibacterial activity against hospital-acquired methicillin-resistant Staphylococcus aureus isolate 1808 after 24 hrs by modified broth macrodilution method; conditions: isolate 1808, 24 h; method in brief: as §1
[38] = tested on: Staphylococcus aureus; assay: Antibacterial activity against hospital-acquired methicillin-resistant Staphylococcus aureus isolate 1838 after 24 hrs by modified broth macrodilution method; conditions: isolate 1838, 24 h; method in brief: as §1
[39] = tested on: Staphylococcus aureus; assay: Antibacterial activity against hospital-acquired methicillin-resistant Staphylococcus aureus isolate 1851 after 24 hrs by modified broth macrodilution method; conditions: isolate 1851, 24 h; method in brief: as §1
[40] = tested on: Staphylococcus aureus; assay: Antibacterial activity against hospital-acquired methicillin-resistant Staphylococcus aureus isolate 1867 after 24 hrs by modified broth macrodilution method; conditions: isolate 1867, 24 h; method in brief: as §1
[41] = tested on: Staphylococcus aureus; assay: Antibacterial activity against community-acquired methicillin-resistant panton-valentine leukocidin-positive Staphylococcus aureus isolate 1468 after 24 hrs by modified broth macrodilution method; conditions: isolate 1468, 24 h; method in brief: as §1
[42] = tested on: Staphylococcus aureus; assay: Antibacterial activity against community-acquired methicillin-resistant panton-valentine leukocidin-positive Staphylococcus aureus isolate 1469 after 24 hrs by modified broth macrodilution method; conditions: isolate 1469, 24 h; method in brief: as §1
[43] = tested on: Staphylococcus aureus; assay: Antibacterial activity against community-acquired methicillin-resistant panton-valentine leukocidin-positive Staphylococcus aureus isolate 815 after 24 hrs by modified broth macrodilution method; conditions: isolate 815, 24 h; method in brief: as §1
[44] = tested on: Staphylococcus aureus; assay: Antibacterial activity against community-acquired methicillin-resistant panton-valentine leukocidin-positive Staphylococcus aureus isolate 950 after 24 hrs by modified broth macrodilution method; conditions: isolate 950, 24 h; method in brief: as §1
[45] = tested on: Staphylococcus aureus; assay: Antibacterial activity against community-acquired methicillin-resistant panton-valentine leukocidin-positive Staphylococcus aureus isolate 1471 after 24 hrs by modified broth macrodilution method; conditions: isolate 1471, 24 h; method in brief: as §1
[46] = tested on: Staphylococcus aureus; assay: Antibacterial activity against community-acquired methicillin-resistant panton-valentine leukocidin-positive Staphylococcus aureus isolate 1472 after 24 hrs by modified broth macrodilution method; conditions: isolate 1472, 24 h; method in brief: as §1
[47] = tested on: Staphylococcus aureus; assay: Antibacterial activity against community-acquired methicillin-resistant panton-valentine leukocidin-positive Staphylococcus aureus isolate 593 after 24 hrs by modified broth macrodilution method; conditions: isolate 593, 24 h; method in brief: as §1
[48] = tested on: Staphylococcus aureus; assay: Antibacterial activity against community-acquired methicillin-resistant panton-valentine leukocidin-positive Staphylococcus aureus isolate 693 after 24 hrs by modified broth macrodilution method; conditions: isolate 693, 24 h; method in brief: as §1
[49] = tested on: Staphylococcus aureus; assay: Antibacterial activity against community-acquired methicillin-resistant panton-valentine leukocidin-positive Staphylococcus aureus isolate 813 after 24 hrs by modified broth macrodilution method; conditions: isolate 813, 24 h; method in brief: as §1
[50] = tested on: Staphylococcus aureus; assay: Antibacterial activity against community-acquired methicillin-resistant panton-valentine leukocidin-negative Staphylococcus aureus isolate 1470 after 24 hrs by modified broth macrodilution method; conditions: isolate 1470, 24 h; method in brief: as §1
[51] = tested on: Staphylococcus aureus; assay: Antibacterial activity against vancomycin-resistant Staphylococcus aureus isolate 510 after 24 hrs by modified broth macrodilution method; conditions: isolate 510, 24 h; method in brief: as §1

Measured: MIC

Nc1nc(/C(=N/O)C(=O)N[C@@H]2C(=O)N3C(C(=O)O)=C(/C=C4\CCN([C@@H]5CCNC5)C4=O)CS[C@H]23)ns1 [CEFTOBIPROLE]
4 µg/mL: [17] | [18] | [22]
0.5 µg/mL: [1] | [2] | [4] | [8] | [12] | [43]
1 µg/mL: [5] | [11] | [21] | [26] | [27] | [30] | [33] | [36] | [37] | [39] | [41] | [42] | [44] | [45] | [46] | [47] | [48] | [49] | [51]
2 µg/mL: all other assays above

CC(=O)NC[C@H]1CN(c2ccc(N3CCOCC3)c(F)c2)C(=O)O1 [LINEZOLID]
1 µg/mL: [2] | [22] | [28]
